Test results taken from ChEMBL document CHEMBL3232747, “Potential anti-angiogenesis effects of p-terphenyl compounds from Polyozellus multiplex” (J Nat Prod, 2014).
Calls of active or inactive are those of the source. No cut-off for these calls is given here.

Columns and labels:
HUVEC [1] = experiment: Growth inhibition of HUVEC by WST-8 assay; assay type: functional, cell-based; conditions: Homo sapiens
Outline: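 HUVECs (passages 2–8), 3 × 10^3 cells/well on collagen, adhered 12 h in EGM-2, then 12 h in EGM-2 lacking VEGF and bFGF. VEGF (1 nM) plus compound added for 72 h at 37 °C, 5% CO2. WST-8 added 2 h, absorbance at 450 nm; Ki8751 as positive control.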

[2] = target: Vascular endothelial growth factor receptor 2 (Homo sapiens, UniProt P35968); experiment: Inhibition of recombinant human VEGFR2
Outline: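 Recombinant VEGFR2 tyrosine kinase activity measured by ELISA using a universal tyrosine kinase assay kit; Ki8751 as positive control.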

HUVEC [3] = experiment: Antiinvasive activity in HUVEC by matrigel assay at 2.5 uM after 22 hrs by fluorescence microscopic technique; assay type: functional, cell-based; conditions: Homo sapiens
Outline: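 HUVECs starved 5 h in serum-free EBM-2 with 0.2% BSA, then 1 × 10^5 cells with compound (2.5 or 5 μM) loaded into inserts coated with 0.2 mg/mL Matrigel. Lower chamber: EBM-2, 0.2% BSA, 20 ng/mL VEGF, 1% FBS plus compound. After 22 h at 37 °C, invaded cells calcein-AM labeled, read at 494/517 nm; mean ± SD, n = 3.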

HUVEC [4] = experiment: Antiangiogenic activity in HUVEC assessed as inhibition of tubule network formation after 16 hrs by fluorescence microscopic technique; assay type: functional, cell-based; conditions: Homo sapiens
Outline: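 HUVECs (passages 2–8) plated at 1.6 × 10^4 cells on polymerized Matrigel with test compound at 2.5, 5, 7.5 or 10 μM; suramin 10 μM as positive control. Incubated 16 h, 37 °C, 5% CO2. Calcein-AM stained, imaged by fluorescence microscopy at 4×, total tubule length quantified.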

Vascular endothelial growth factor receptor 2, sequence (P35968 whole entry): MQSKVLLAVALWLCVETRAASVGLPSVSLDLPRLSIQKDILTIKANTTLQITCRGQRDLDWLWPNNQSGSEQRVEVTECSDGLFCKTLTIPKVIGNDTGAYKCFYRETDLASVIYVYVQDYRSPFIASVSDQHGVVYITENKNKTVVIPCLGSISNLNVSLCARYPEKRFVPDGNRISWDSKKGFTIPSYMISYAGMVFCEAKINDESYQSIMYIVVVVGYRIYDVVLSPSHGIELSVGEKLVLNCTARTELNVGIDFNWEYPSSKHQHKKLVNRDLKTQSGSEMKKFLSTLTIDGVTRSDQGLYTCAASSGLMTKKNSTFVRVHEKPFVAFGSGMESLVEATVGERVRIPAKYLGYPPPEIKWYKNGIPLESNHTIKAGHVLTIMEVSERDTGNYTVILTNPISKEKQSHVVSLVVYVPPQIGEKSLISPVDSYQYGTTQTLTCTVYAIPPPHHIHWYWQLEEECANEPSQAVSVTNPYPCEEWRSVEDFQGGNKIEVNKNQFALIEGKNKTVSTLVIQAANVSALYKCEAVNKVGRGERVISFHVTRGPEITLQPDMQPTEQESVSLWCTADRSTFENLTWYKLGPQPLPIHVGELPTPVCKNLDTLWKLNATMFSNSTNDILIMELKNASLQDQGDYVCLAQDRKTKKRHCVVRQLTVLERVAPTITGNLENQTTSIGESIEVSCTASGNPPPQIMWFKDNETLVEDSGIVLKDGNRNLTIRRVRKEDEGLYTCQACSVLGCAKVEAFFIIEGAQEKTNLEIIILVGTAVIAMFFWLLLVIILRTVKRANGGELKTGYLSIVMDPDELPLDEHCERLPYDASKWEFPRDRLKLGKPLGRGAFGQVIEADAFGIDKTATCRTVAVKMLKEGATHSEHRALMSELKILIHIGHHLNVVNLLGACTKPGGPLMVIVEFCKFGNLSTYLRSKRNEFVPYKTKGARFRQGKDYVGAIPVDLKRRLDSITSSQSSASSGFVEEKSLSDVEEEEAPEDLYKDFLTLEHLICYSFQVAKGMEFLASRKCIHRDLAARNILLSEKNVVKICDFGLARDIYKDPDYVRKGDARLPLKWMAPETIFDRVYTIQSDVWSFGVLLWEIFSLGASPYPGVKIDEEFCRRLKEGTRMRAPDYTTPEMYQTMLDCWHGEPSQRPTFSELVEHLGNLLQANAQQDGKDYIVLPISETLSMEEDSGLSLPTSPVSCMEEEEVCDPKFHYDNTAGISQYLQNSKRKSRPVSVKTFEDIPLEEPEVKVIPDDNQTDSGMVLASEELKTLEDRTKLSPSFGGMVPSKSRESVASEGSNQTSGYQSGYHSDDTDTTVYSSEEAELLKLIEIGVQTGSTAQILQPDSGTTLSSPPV

SMILES: O=C1c2oc3cc(O)c(O)cc3c2C(=O)c2oc3cc(O)c(O)cc3c21
- IC50 (HUVEC [1]): 3.4 µM
- IC50 [2]: 70 µM
- inhibition (HUVEC [3]): Active
- inhibition (HUVEC [4]): Dose-dependent effect

SMILES: CC(=O)Oc1c2oc3cc(O)c(O)cc3c2c(OC(C)=O)c2oc3cc(O)c(O)cc3c12 [POLYOZELLIN]
- IC50 (HUVEC [1]): 10.2 µM
- IC50 [2]: 66 µM
- inhibition (HUVEC [4]): inactive

SMILES: COc1cc2nccc(Oc3ccc(NC(=O)Nc4ccc(F)cc4F)c(F)c3)c2cc1OC
- IC50 (HUVEC [1]): 1.4 µM
- IC50 [2]: 2.4 µM

SMILES: CC(=O)CC1(O)C(=O)c2c(oc3cc(O)c(O)cc23)-c2oc3cc(O)c(O)cc3c21 (racemic)
- IC50 (HUVEC [1]): 21.4 µM
- IC50 [2]: 52 µM
- inhibition (HUVEC [4]): inactive

SMILES: O=C1C(=O)c2c(oc3cc(O)c(O)cc23)-c2oc3cc(O)c(O)cc3c21
- IC50 (HUVEC [1]): 7.6 µM
- IC50 [2]: 32 µM
- inhibition (HUVEC [3]): Active
- inhibition (HUVEC [4]): Dose-dependent effect
